Numbering of substitutions follows the chain as printed. Activity calls are given as the source filed them. The calls are words filed in the database; no cut-off is given here.
Legend:
Renin [1] = molecular target: T1, Renin (Macaca fascicularis, UniProt Q6DLS0); assay: Inhibition of renin in cynomolgus monkey plasma after 1 hr by RIA
T1 sequence (Q6DLS0 whole entry): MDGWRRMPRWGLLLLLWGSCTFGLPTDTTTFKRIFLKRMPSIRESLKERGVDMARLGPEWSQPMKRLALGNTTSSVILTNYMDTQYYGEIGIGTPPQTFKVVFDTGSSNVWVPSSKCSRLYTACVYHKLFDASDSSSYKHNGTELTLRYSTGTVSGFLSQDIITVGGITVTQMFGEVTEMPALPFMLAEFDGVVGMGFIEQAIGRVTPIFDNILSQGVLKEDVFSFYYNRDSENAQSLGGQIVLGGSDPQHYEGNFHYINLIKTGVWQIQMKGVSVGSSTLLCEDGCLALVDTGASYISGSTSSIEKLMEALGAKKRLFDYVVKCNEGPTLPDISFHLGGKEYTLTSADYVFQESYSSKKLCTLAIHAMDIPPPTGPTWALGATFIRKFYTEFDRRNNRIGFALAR
In short: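 Pooled mixed-gender EDTA cynomolgus monkey plasma with pH adjusting solution and Inhibitor A, compound in 1% DMSO final, incubated 1 h at 37 °C. Angiotensin I by competitive RIA; uninhibited and 4 °C controls define % inhibition; IC50 from four-parameter fit; ratio is compound IC50 over aliskiren IC50 in same plasma batch; ≥2 replicates.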

Renin [2] = molecular target: T2, Renin (Homo sapiens, UniProt P00797); assay: Inhibition of human recombinant renin using Arg-Glu(EDANS)-Ile-His-Pro-Phe-His-Leu-Val-Ile-His-Thr-Lys (DABCYL)-Arg as substrate incubated for 10 mins prior to substrate addition measured after 90 mins by fluorescence assay
T2 sequence (P00797 whole entry): T1 sequence (Q6DLS0 whole entry) with A68T, L214I, A235S
In short: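 Trypsin-activated recombinant human renin in 50 mM Tris-HCl pH 7.9, 100 mM NaCl, preincubated with compound 10 min at room temperature; FRET substrate Arg-Glu(EDANS)…Lys(DABCYL)-Arg added, 90 min at 37 °C.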

[3] = Cmax in cynomolgus monkey at 3 mg/kg, po by HPLC-MS/MS analysis; format: ADME, organism-based, Macaca fascicularis; set-up: dose 3 mg/kg, route oral; details: in vivo
In short: (§1)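 Blood sampled over 24 h, at least 7 time points; plasma levels by HPLC-MS/MS; parameters from non-compartmental analysis of concentration-time curves.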

Rattus norvegicus [4] = assay: Cardiotoxicity in Sprague-Dawley rat electrophysiology model assessed as QRS complex abnormalities at 10 mg/kg, iv by ECG analysis; format: toxicity, organism-based; set-up: dose 10 mg/kg, route intravenous; details: in vivo
In short: (§2)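 Male Sprague-Dawley rats anesthetized with inactin 100 mg/kg ip; surface lead II ECG recorded continuously. Compounds given as iv bolus via right jugular vein catheter after stabilization; QRS complex abnormality scored as no, moderate or severe change; n = 2 at 10 mg/kg.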

[5] = AUC (0 to 24 hrs) in cynomolgus monkey at 3 mg/kg, po by HPLC-MS/MS analysis; format: ADME, organism-based, Macaca fascicularis; set-up: time < 24 hr, dose 3 mg/kg, route oral; details: plasma; in short: as §1
[6] = molecular target: T3, Renin (Macaca fascicularis) (UniProt Q6DLS0); assay: Ratio of compound IC50 to aliskiren IC50 for renin in cynomolgus monkey plasma
T3 sequence (whole entry): T1 sequence (Q6DLS0 whole entry)

Heart [7] = assay: Cardiotoxicity in anesthetized New Zealand White rabbit heart assessed as ventricular tachycardia and ventricular fibrillation at 30 uM after 20 mins; format: toxicity, tissue-based, Oryctolagus cuniculus
In short: (§3)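 Isolated Langendorff-perfused hearts from female NZW rabbits anesthetized with thiopental 30 mg/kg iv; heart excised into chilled Krebs-Henseleit solution. After parameters stabilized, compound perfused at 10, 30 and 100 µM for 20 min; ECG changes expressed as % change from baseline.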

Heart [8] = assay: Cardiotoxicity in anesthetized New Zealand White rabbit heart assessed as prolongation of QTc interval at 10 uM after 20 mins relative to baseline; format: toxicity, tissue-based, Oryctolagus cuniculus; in short: as §3
Heart [9] = assay: Cardiotoxicity in anesthetized New Zealand White rabbit heart assessed as prolongation of QRS width at 10 uM after 20 mins relative to baseline; format: toxicity, tissue-based, Oryctolagus cuniculus; in short: as §3
Heart [10] = assay: Cardiotoxicity in anesthetized New Zealand White rabbit heart assessed as prolongation of […] at 10 uM after 20 mins relative to baseline; format: toxicity, tissue-based, Oryctolagus cuniculus; in short: as §3
Heart [11] = assay: Cardiotoxicity in anesthetized New Zealand White rabbit heart assessed as prolongation of heart rate at 10 uM after 20 mins relative to baseline; format: toxicity, tissue-based, Oryctolagus cuniculus; in short: as §3
Rattus norvegicus [12] = assay: Cardiotoxicity in Sprague-Dawley rat electrophysiology model assessed as QRS complex abnormalities at 10 mg/kg, iv; format: toxicity, organism-based; set-up: dose 10 mg/kg, route intravenous; details: in vivo; in short: as §2
Rattus norvegicus [13] = assay: Toxicity in Sprague-Dawley rat electrophysiology model assessed as mortality at 3 to 10 mg/kg, iv; format: organism-based; set-up: dose 3-10 mg/kg, route intravenous; details: in vivo
Rattus norvegicus [14] = assay: Cardiotoxicity in iv bolus dosed Sprague-Dawley rat electrophysiology model assessed as QRS complex abnormalities; format: toxicity, organism-based; details: in vivo; in short: as §2
Cynomolgus monkey [15] = assay: Inhibition of renin in furosemide pretreated cynomolgus monkey assessed as reduction in mean arterial blood pressure at 3 mg/kg, po; format: functional, organism-based; set-up: dose 3 mg/kg; details: Macaca fascicularis
In short: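 Conscious freely moving telemetered cynomolgus monkeys (n = 6), furosemide 5 mg/kg/day im for 3 days before dosing; fasted from morning, fed ≥8 h post-dose. Oral 1, 3, 10 mg/kg or 1% methylcellulose, crossover design; arterial pressure recorded from −3 to 24 h; hourly mean MAP; mean ± SEM.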

Cynomolgus monkey [16] = assay: Inhibition of renin in furosemide pretreated cynomolgus monkey plasma at 3 mg/kg, po; format: functional, organism-based; set-up: dose 3 mg/kg; details: Macaca fascicularis
In short: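 Cynomolgus monkeys pretreated with furosemide given single oral dose 1, 3 or 10 mg/kg or vehicle 1% methylcellulose. Venous blood into EDTA-2Na tubes at 1, 2, 4, 8, 24 h, chilled, centrifuged cold, plasma frozen; plasma renin activity by radioimmunoassay.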

Cynomolgus monkey [17] = assay: Cardiotoxicity in telemetered cynomolgus monkey assessed as ventricular tachycardia at 50 mg/kg, po; format: toxicity, organism-based, Macaca fascicularis, Cardiac ventricle; set-up: dose 50 mg/kg, route oral; details: in vivo
Cynomolgus monkey [18] = assay: Cardiotoxicity in telemetered cynomolgus monkey assessed as ventricular fibrillation at 50 mg/kg, po; format: toxicity, organism-based, Macaca fascicularis, Cardiac ventricle; set-up: dose 50 mg/kg, route oral; details: in vivo
Rattus norvegicus [19] = organism: Rattus norvegicus; assay: Displacement of [3H]batrachotoxin from sodium channel (site 2) in Wistar rat brain at 10 uM relative to control; format: tissue-based
In short: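 Rat brain membranes in modified Tris–HCl buffer, pH 7.4, incubated 1 h at 37 °C with 5 nM [3H]batrachotoxin plus test compound. Nonspecific binding defined with excess veratridine. Binding affinity is expressed as percent inhibition relative to vehicle control.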

[20] = Oral bioavailability in cynomolgus monkey at 3 mg/kg by HPLC-MS/MS analysis; format: ADME, organism-based, Macaca fascicularis; details: in vivo; in short: as §1
[21] = Clearance in cynomolgus monkey at 1 mg/kg, iv by HPLC-MS/MS analysis; format: ADME, organism-based, Macaca fascicularis; set-up: dose 1 mg/kg, route intravenous; details: in vivo
[22] = Half life in cynomolgus monkey at 3 mg/kg, po by HPLC-MS/MS analysis; format: ADME, organism-based, Macaca fascicularis; set-up: dose 3 mg/kg, route oral; details: in vivo; in short: as §1
[23] = Volume of distribution at steady state in cynomolgus monkey at 1 mg/kg, iv by HPLC-MS/MS analysis; format: ADME, organism-based, Macaca fascicularis; set-up: dose 1 mg/kg, route intravenous; details: in vivo, read-out: Vdss
Heart [24] = assay: Cardiotoxicity in anesthetized New Zealand White rabbit heart assessed as prolongation of QRS width at 30 uM after 20 mins relative to baseline; format: toxicity, tissue-based, Oryctolagus cuniculus; in short: as §3
Heart [25] = assay: Cardiotoxicity in anesthetized New Zealand White rabbit heart assessed as prolongation of QTc interval at 30 uM after 20 mins relative to baseline; format: toxicity, tissue-based, Oryctolagus cuniculus; in short: as §3
Heart [26] = assay: Cardiotoxicity in anesthetized New Zealand White rabbit heart assessed as prolongation of […] at 30 uM after 20 mins relative to baseline; format: toxicity, tissue-based, Oryctolagus cuniculus; in short: as §3
Heart [27] = assay: Cardiotoxicity in anesthetized New Zealand White rabbit heart assessed as prolongation of heart rate at 30 uM after 20 mins relative to baseline; format: toxicity, tissue-based, Oryctolagus cuniculus; in short: as §3

SMILES	IC50 (Renin [1]) [nM]	IC50 (Renin [2]) [nM]	Activity (Rattus norvegicus [4])	Ratio IC50 [6]	also measured
CC(C)[C@H](C[C@H](O)[C@@H](N)CN1CC(=O)N(c2ccccc2Cl)CC1(C)C)C(=O)N[C@H]1CC[C@H](O)CC1.O=C(O)/C=C/C(=O)O	4.3	1.4	Non-toxic	0.8	Cmax [3]: 19 ng/mL; AUC(0-t) at 24 h [5]: 75 ng·h/mL
CC[C@H](C[C@H](O)[C@@H](N)CN1CC(=O)N(c2ccccc2Cl)CC1(C)C)C(=O)NC1C2CC3CC1CC(C(N)=O)(C3)C2.O=C(O)/C=C/C(=O)O (some centres undefined)	1.2	1.3		0.5	Cmax [3]: 19 ng/mL; AUC(0-t) at 24 h [5]: 90 ng·h/mL
CC(C)[C@H](C[C@H](O)[C@@H](N)CN1CC(=O)N(c2ccccc2Cl)CC1(C)C)C(=O)Nc1ccc(F)cn1.O=C(O)/C=C/C(=O)O	3.4	0.9	Toxic	0.5	Activity (Heart [7]): Toxic; Activity (Heart [8]): 13.5%; Activity (Heart [9]): 74.7%; Activity (Heart [10]): 64.1%; Activity (Heart [11]): -3.7%
CN1CC(=O)N(c2ccccc2Cl)CC1(C)C					Activity (Rattus norvegicus [12]): Non-toxic
CCN(CC)CC(=O)Nc1c(C)cccc1C [LIDOCAINE]					Activity (Rattus norvegicus [12]): Toxic
CC(C)[C@H](C[C@H](O)[C@@H](N)CN1CC(=O)N(c2ccccc2Cl)CC1(C)C)C(=O)NCC(C)(C)C.O=C(O)/C=C/C(=O)O	3	1	Toxic	0.5	Activity (Rattus norvegicus [13]): Toxic; Activity (Rattus norvegicus [14]): Dose-dependent effect; inhibition (Cynomolgus monkey [15]): Active; inhibition (Cynomolgus monkey [16]): Active; Activity (Heart [7]): Toxic; Activity (Cynomolgus monkey [17]): Toxic; Activity (Cynomolgus monkey [18]): Toxic; Activity (Rattus norvegicus [19]): 87%; Activity (Heart [8]): -1.5%; Activity (Heart [9]): 15.6%; Activity (Heart [10]): 68.9%; bioavailability [20]: 26.4%; Activity (Heart [11]): -4.6%; clearance [21]: 28.4 mL/min/kg; half-life [22]: 15.3 h; Vd [23]: 23.5 L/kg; Cmax [3]: 111 ng/mL; AUC(0-t) at 24 h [5]: 460 ng·h/mL
CC(C)[C@H](C[C@H](O)[C@@H](N)CN1CC(=O)N(c2ccccc2Cl)CC1(C)C)C(=O)N[C@H]1C2CC3CC1C[C@](O)(C3)C2.O=C(O)/C=C/C(=O)O	2.2	1.3	Non-toxic	0.9	
CC(C)[C@H](C[C@H](O)[C@@H](N)CN1CC(=O)N(c2ccccc2Cl)CC1(C)C)C(=O)Nc1ccncc1.O=C(O)/C=C/C(=O)O	15	1.6	Toxic	1.5	
CC[C@H](C[C@H](O)[C@@H](N)CN1CC(=O)N(c2ccccc2Cl)CC1(C)C)C(=O)NCC(C)(C)CO.O=C(O)/C=C/C(=O)O	5.2	1.6	Non-toxic	0.8	Activity (Heart [8]): -2.1%; Activity (Heart [24]): 1.7%; Activity (Heart [25]): -5.4%; Activity (Heart [9]): 3.8%; Activity (Heart [26]): 3.4%; Activity (Heart [10]): -7.8%; Activity (Heart [27]): -4.3%; Activity (Heart [11]): -3.5%
CC[C@H](C[C@H](O)[C@@H](N)CN1CC(=O)N(c2cc(F)ccc2Cl)CC1(C)C)C(=O)N[C@H]1C2CC3CC1C[C@](O)(C3)C2.O=C(O)/C=C/C(=O)O	3.6	1.4	Non-toxic	0.7	
Cc1ccc(F)cc1N1CC(C)(C)N(C[C@H](N)[C@@H](O)C[C@@H](C)C(=O)NCC(C)(C)C)CC1=O.O=C(O)/C=C/C(=O)O	3.4	1.1	Toxic	0.6	
CC(C)[C@H](C[C@H](O)[C@@H](N)CN1CC(=O)N(c2ccccc2Cl)CC1(C)C)C(=O)Nc1ccc(F)c(F)c1.O=C(O)/C=C/C(=O)O	21	1.9	Toxic	4.5	
CC(C)[C@H](C[C@H](O)[C@@H](N)CN1CC(=O)N(c2cc(F)ccc2Cl)CC1(C)C)C(=O)N[C@H]1C2CC3CC1C[C@](O)(C3)C2.O=C(O)/C=C/C(=O)O	7.8	1.9	Non-toxic	0.7	
CC[C@H](C[C@H](O)[C@@H](N)CN1CC(=O)N(c2cc(F)ccc2C)CC1(C)C)C(=O)N[C@H]1C2CC3CC1C[C@](O)(C3)C2.O=C(O)/C=C/C(=O)O	4.6	1.6	Non-toxic	0.9	

From ChEMBL document CHEMBL2384910, “Lead optimization of 5-amino-6-(2,2-dimethyl-5-oxo-4-phenylpiperazin-1-yl)-4-hydroxyhexanamides to reduce a cardiac safety issue: discovery of DS-8108b, an orally active renin inhibitor” (Bioorg Med Chem, 2013)
